Reference: ChEMBL document CHEMBL5046302, “Identification and Evaluation of Brominated Carbazoles as a Novel Antibiotic Adjuvant Scaffold in MRSA” (2022)
Calls of active or inactive are those of the source. The rule behind the calls is not given here.

Assays:
Format in all cases: functional
Staphylococcus aureus [1] = assay: Potentiation of ceftazidime induced antibacterial activity against methicillin-resistant Staphylococcus aureus USA300 assessed as ceftazidime MIC at 50 uM after 18 hrs by CLSI protocol based broth microdilution assay
Staphylococcus aureus [2] = assay: Potentiation of methicillin induced antibacterial activity against methicillin-resistant Staphylococcus aureus COL assessed as methicillin MIC at 50 uM after 18 hrs by CLSI protocol based broth microdilution assay
Staphylococcus aureus [3] = assay: Potentiation of methicillin induced antibacterial activity against methicillin-resistant Staphylococcus aureus USA100 assessed as fold change in methicillin MIC at 50 uM after 18 hrs by CLSI protocol based broth microdilution assay
Staphylococcus aureus [4] = assay: Potentiation of oxacillin induced antibacterial activity against methicillin-resistant Staphylococcus aureus USA100 assessed as oxacillin MIC at 50 uM after 18 hrs by CLSI protocol based broth microdilution assay
Staphylococcus aureus [5] = assay: Potentiation of ampicillin induced antibacterial activity against methicillin-resistant Staphylococcus aureus USA100 assessed as ampicillin MIC at 50 uM after 18 hrs by CLSI protocol based broth microdilution assay
Staphylococcus aureus [6] = assay: Potentiation of methicillin induced antibacterial activity against methicillin-resistant Staphylococcus aureus USA100 assessed as methicillin MIC at 50 uM after 18 hrs by CLSI protocol based broth microdilution assay
Staphylococcus aureus [7] = assay: Potentiation of oxacillin induced antibacterial activity against methicillin-resistant Staphylococcus aureus ATCC 43300 assessed as fold change in oxacillin MIC at 50 uM after 18 hrs by CLSI protocol based broth microdilution assay
Staphylococcus aureus [8] = assay: Potentiation of ampicillin induced antibacterial activity against methicillin-resistant Staphylococcus aureus USA300 assessed as ampicillin MIC at 50 uM after 18 hrs by CLSI protocol based broth microdilution assay
Staphylococcus aureus [9] = assay: Potentiation of ceftazidime induced antibacterial activity against methicillin-resistant Staphylococcus aureus ATCC 43300 assessed as ceftazidime MIC at 50 uM after 18 hrs by CLSI protocol based broth microdilution assay
Staphylococcus aureus [10] = assay: Potentiation of oxacillin induced antibacterial activity against methicillin-resistant Staphylococcus aureus USA 100 assessed as fold change in oxacillin MIC at 50 uM after 18 hrs by CLSI protocol based broth microdilution assay
Staphylococcus aureus [11] = assay: Potentiation of cefoxitin induced antibacterial activity against methicillin-resistant Staphylococcus aureus USA100 assessed as cefoxitin MIC at 25 uM after 18 hrs by CLSI protocol based broth microdilution assay
Staphylococcus aureus [12] = assay: Potentiation of ampicillin induced antibacterial activity against methicillin-resistant Staphylococcus aureus USA100 assessed as ampicillin MIC at 25 uM after 18 hrs by CLSI protocol based broth microdilution assay
Staphylococcus aureus [13] = assay: Potentiation of oxacillin induced antibacterial activity against methicillin-resistant Staphylococcus aureus USA300 assessed as oxacillin MIC at 25 uM after 18 hrs by CLSI protocol based broth microdilution assay
Staphylococcus aureus [14] = assay: Potentiation of ceftazidime induced antibacterial activity against methicillin-resistant Staphylococcus aureus ATCC 43300 assessed as fold change in ceftazidime MIC at 25 uM after 18 hrs by CLSI protocol based broth microdilution assay
Staphylococcus aureus [15] = assay: Potentiation of ceftazidime induced antibacterial activity against methicillin-resistant Staphylococcus aureus USA300 assessed as fold change in ceftazidime MIC at 25 uM after 18 hrs by CLSI protocol based broth microdilution assay
Staphylococcus aureus [16] = assay: Upregulation of mecA gene expression in methicillin-resistant Staphylococcus aureus COL at 25 uM by RT-PCR method
Staphylococcus aureus [17] = assay: Potentiation of ampicillin induced antibacterial activity against methicillin-resistant Staphylococcus aureus USA100 assessed as fold change in ampicillin MIC at 25 uM after 18 hrs by CLSI protocol based broth microdilution assay
Staphylococcus aureus [18] = assay: Potentiation of methicillin induced antibacterial activity against methicillin-resistant Staphylococcus aureus COL assessed as fold change in methicillin MIC at 25 uM after 18 hrs by CLSI protocol based broth microdilution assay
Staphylococcus aureus [19] = assay: Potentiation of cefoxitin induced antibacterial activity against methicillin-resistant Staphylococcus aureus COL assessed as cefoxitin MIC at 25 uM after 18 hrs by CLSI protocol based broth microdilution assay
Staphylococcus aureus [20] = assay: Potentiation of oxacillin induced antibacterial activity against methicillin-resistant Staphylococcus aureus USA100 assessed as fold change in oxacillin MIC at 25 uM after 18 hrs by CLSI protocol based broth microdilution assay
Staphylococcus aureus [21] = assay: Potentiation of cefoxitin induced antibacterial activity against methicillin-resistant Staphylococcus aureus USA300 assessed as cefoxitin MIC at 25 uM after 18 hrs by CLSI protocol based broth microdilution assay
Staphylococcus aureus [22] = assay: Potentiation of oxacillin induced antibacterial activity against methicillin-resistant Staphylococcus aureus USA300 harboring stk1 deletion mutant assessed as oxacillin MIC at 25 uM after 18 hrs by CLSI protocol based broth microdilution assay
Staphylococcus aureus [23] = assay: Potentiation of ceftazidime induced antibacterial activity against methicillin-resistant Staphylococcus aureus COL assessed as ceftazidime MIC at 25 uM after 18 hrs by CLSI protocol based broth microdilution assay
Staphylococcus aureus [24] = assay: Upregulation of mecA gene expression in methicillin-resistant Staphylococcus aureus USA100 at 25 uM by RT-PCR method
Staphylococcus aureus [25] = assay: Potentiation of ceftazidime induced antibacterial activity against methicillin-resistant Staphylococcus aureus USA100 assessed as ceftazidime MIC at 25 uM after 18 hrs by CLSI protocol based broth microdilution assay
Staphylococcus aureus [26] = assay: Potentiation of methicillin induced antibacterial activity against methicillin-resistant Staphylococcus aureus COL assessed as methicillin MIC at 25 uM after 18 hrs by CLSI protocol based broth microdilution assay
Staphylococcus aureus [27] = assay: Potentiation of oxacillin induced antibacterial activity against methicillin-resistant Staphylococcus aureus assessed as fold decrease in blaZ gene expression at 25 uM by RT-qPCR analysis
How it was run: (§1)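 Fold dampening is the relative mRNA level of the gene, normalised to 16S rRNA, in oxacillin-treated cells divided by that in cells cotreated with oxacillin plus carbazole. Carbazole was used at 25 or 50 μM, as given in each line.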

Staphylococcus aureus [28] = assay: Upregulation of mecA gene expression in methicillin-resistant Staphylococcus aureus USA100 at 50 uM by RT-PCR method
Staphylococcus aureus [29] = assay: Potentiation of oxacillin induced antibacterial activity against methicillin-resistant Staphylococcus aureus USA300 harboring stk1 deletion mutant assessed as fold change in oxacillin MIC at 50 uM after 18 hrs by CLSI protocol based broth microdilution assay
Staphylococcus aureus [30] = assay: Potentiation of oxacillin induced antibacterial activity against methicillin-resistant Staphylococcus aureus assessed as fold decrease in mecA gene expression at 50 uM by RT-qPCR analysis; how it was run: as §1
Staphylococcus aureus [31] = assay: Upregulation of mecA gene expression in methicillin-resistant Staphylococcus aureus ATCC 43300 at 50 uM by RT-PCR method
Staphylococcus aureus [32] = assay: Potentiation of oxacillin induced antibacterial activity against methicillin-resistant Staphylococcus aureus assessed as fold decrease in mecI gene expression at 50 uM by RT-qPCR analysis; how it was run: as §1
Staphylococcus aureus [33] = assay: Upregulation of mecA gene expression in methicillin-resistant Staphylococcus aureus COL at 50 uM by RT-PCR method

Brc1ccc2[nH]c3ccc(Br)cc3c2c1
MIC (Staphylococcus aureus [1]): 256 mg/L | MIC (Staphylococcus aureus [2]): 1020 mg/L | fold change (FC) (Staphylococcus aureus [3]): 16 | MIC (Staphylococcus aureus [4]): 128 mg/L | MIC (Staphylococcus aureus [5]): 32 mg/L | MIC (Staphylococcus aureus [6]): 32 mg/L | fold change (FC) (Staphylococcus aureus [7]): 4 | MIC (Staphylococcus aureus [8]): 8 mg/L | MIC (Staphylococcus aureus [9]): 128 mg/L | fold change (FC) (Staphylococcus aureus [10]): 4

Brc1cccc2[nH]c3ccccc3c12
MIC (Staphylococcus aureus [11]): 64 mg/L | MIC (Staphylococcus aureus [12]): 8 mg/L | MIC (Staphylococcus aureus [13]): 8 mg/L | fold change (FC) (Staphylococcus aureus [14]): 2 | fold change (FC) (Staphylococcus aureus [15]): 1 | Activity (Staphylococcus aureus [16]): inactive | fold change (FC) (Staphylococcus aureus [17]): 4 | fold change (FC) (Staphylococcus aureus [18]): 1 | MIC (Staphylococcus aureus [19]): 256 mg/L | fold change (FC) (Staphylococcus aureus [20]): 16 | MIC (Staphylococcus aureus [21]): 8 mg/L | MIC (Staphylococcus aureus [22]): 0.25 mg/L | MIC (Staphylococcus aureus [23]): 1020 mg/L | Activity (Staphylococcus aureus [24]): inactive | MIC (Staphylococcus aureus [25]): 512 mg/L | MIC (Staphylococcus aureus [26]): 1020 mg/L | fold change (FC) (Staphylococcus aureus [27]): 8.06

Brc1cccc2c1[nH]c1ccccc12
MIC (Staphylococcus aureus [1]): 256 mg/L | MIC (Staphylococcus aureus [2]): 1020 mg/L | fold change (FC) (Staphylococcus aureus [3]): 64 | MIC (Staphylococcus aureus [4]): 0.5 mg/L | MIC (Staphylococcus aureus [5]): 8 mg/L | MIC (Staphylococcus aureus [6]): 8 mg/L | Activity (Staphylococcus aureus [28]): inactive | fold change (FC) (Staphylococcus aureus [7]): 8 | fold change (FC) (Staphylococcus aureus [29]): 1 | fold change (FC) (Staphylococcus aureus [30]): 1.39 | MIC (Staphylococcus aureus [8]): 8 mg/L | Activity (Staphylococcus aureus [31]): inactive | MIC (Staphylococcus aureus [9]): 64 mg/L | fold change (FC) (Staphylococcus aureus [32]): 0.67 | fold change (FC) (Staphylococcus aureus [10]): 512 | Activity (Staphylococcus aureus [33]): inactive
